The source made the active and inactive calls. The calls are words filed in the database; no cut-off is given here.
Experiments:
Liver microsomes = assay: Inhibition of all-trans retinoic acid metabolism in rat liver microsomes; assay type: functional, Microsome
Method in brief: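 Rat liver microsomes incubated with [11,12-3H]-atRA (diluted in unlabeled atRA), inhibitor in acetonitrile, NADPH and 50 mM phosphate buffer pH 7.4, duplicate tubes, 30 min at 37 °C with shaking. Extract evaporated and metabolites resolved by C18 radio-HPLC (acetonitrile/1% ammonium acetate/acetic acid 75:25:0.1). IC50 is the average of two experiments.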

Cytochrome P450 26A1 = target: T1, Cytochrome P450 26A1 (Homo sapiens, UniProt O43174); assay: Inhibition of CYP26A1 in human MCF7 cells assessed as all-trans retinoic acid metabolism; assay type: ADME, cell-based
T1 sequence (O43174 whole entry): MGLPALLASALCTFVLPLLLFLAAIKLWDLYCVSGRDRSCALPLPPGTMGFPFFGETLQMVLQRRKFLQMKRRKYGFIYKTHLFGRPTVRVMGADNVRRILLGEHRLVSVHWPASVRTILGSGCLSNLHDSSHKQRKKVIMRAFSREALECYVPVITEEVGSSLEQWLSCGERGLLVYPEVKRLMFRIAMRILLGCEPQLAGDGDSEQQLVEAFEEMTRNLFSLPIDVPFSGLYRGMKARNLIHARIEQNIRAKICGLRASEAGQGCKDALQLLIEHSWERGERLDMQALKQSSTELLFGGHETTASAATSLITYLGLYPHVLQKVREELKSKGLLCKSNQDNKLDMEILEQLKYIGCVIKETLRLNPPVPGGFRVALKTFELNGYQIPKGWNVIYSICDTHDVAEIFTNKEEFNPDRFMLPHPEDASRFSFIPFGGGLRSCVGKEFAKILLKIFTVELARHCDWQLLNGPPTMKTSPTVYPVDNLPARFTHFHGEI
Method in brief: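 Seeded 2.5 × 10^5 per well and allowed 24 h to adhere, then washed with PBS. Fresh medium with inhibitor in acetonitrile plus atRA (final 1 × 10^-7 M, 0.1 μCi [3H]-atRA), 9 h at 37 °C in the dark, duplicate. Stopped with 1% acetic acid. Metabolites separated by radio-HPLC on C18. IC50 is the average of two experiments.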

Compound | IC50 (Liver microsomes) [µM] | IC50 (Cytochrome P450 26A1) [µM] | Activity (Liver microsomes; Microsome)
COc1ccc2c(c1)CC/C(=C\c1ccccc1C)C2=O | > 20 | 20 | –
Clc1cccc(C(c2ccc3[nH]cnc3c2)n2ccnc2)c1 (configuration not stated) | – | – | Active
O=C1/C(=C/c2ccccc2-c2ccccc2)CCc2cc(O)ccc21 | > 20 | 20 | –
COc1ccc2c(c1)CC/C(=C\c1ccc(O)cc1)C2=O | > 20 | 7 | –
CCC(CC)[C@H](c1ccc(Nc2nc3ccccc3s2)cc1)n1cncn1 | 9 | 0.005 | –
COc1ccc2c(c1)CC/C(=C\c1cc(C(F)(F)F)ccc1C(F)(F)F)C2=O | > 20 | 50 | –
COc1ccc2c(c1)CC/C(=C\c1ccccc1Br)C2=O | > 20 | 9 | –
O=C1/C(=C/c2ccc(-c3ccccc3)cc2)CCc2cc(O)ccc21 | > 20 | 50 | –
CN(C)c1ccc(/C=C2\CCc3cc(O)ccc3C2=O)cc1 | > 20 | 50 | –
COc1ccc2c(c1)CCC(Cc1cc(C(F)(F)F)ccc1C(F)(F)F)C2=O (configuration not stated) | 18 | 50 | –
CC(=O)N1CCN(c2ccc(OCC3COC(Cn4ccnc4)(c4ccc(Cl)cc4Cl)O3)cc2)CC1 (configuration not stated) [KETOCONAZOLE] | 18 | – | –
O=C1/C(=C/c2ccccc2Br)CCc2cc(O)ccc21 | 2.4 | 20 | –

More lines, main results first:

IC50 (Liver microsomes) [µM] | IC50 (Cytochrome P450 26A1) [µM] | Compound | Activity (Liver microsomes; Microsome)
1.8 | 20 | COc1ccc2c(c1)CCC(Cc1ccccc1C)C2=O (configuration not stated) | –
1.2 | 25 | CN(C)c1ccc(CC2CCc3cc(O)ccc3C2=O)cc1 (configuration not stated) | –
0.5 | 10 | O=C1c2ccc(O)cc2CCC1Cc1ccccc1-c1ccccc1 (configuration not stated) | –
0.4 | 5 | COc1ccc2c(c1)CCC(Cc1ccc(O)cc1)C2=O (configuration not stated) | –
2.2 | 25 | COc1ccc2c(c1)CCC(Cc1ccc(O)cc1)C2 (configuration not stated) | –
10.2 | 39 | Nc1ccc(CC2CCc3cc(O)ccc3C2=O)cc1 (single isomer, unassigned; (-)) | –
1.5 | 20 | O=C1c2ccc(O)cc2CCC1Cc1ccc(O)cc1 (configuration not stated) | –
> 20 | 9 | O=C1/C(=C/c2ccc(O)cc2)CCc2cc(O)ccc21 | –
17.6 | 43 | Nc1ccc(CC2CCc3cc(O)ccc3C2=O)cc1 (single isomer, unassigned; (+)) | –
0.8 | 10 | O=C1c2ccc(O)cc2CCC1Cc1ccc(-c2ccccc2)cc1 (configuration not stated) | –

From ChEMBL document CHEMBL1139466, “Novel tetralone-derived retinoic acid metabolism blocking agents: synthesis and in vitro evaluation with liver microsomal and MCF-7 CYP26A1 cell assays” (J Med Chem, 2005)
